Experimental findings from ChEMBL document CHEMBL1155485, “Pyrimidine ribonucleotides with enhanced selectivity as P2Y(6) receptor agonists: novel 4-alkyloxyimino, (S)-methanocarba, and 5'-triphosphate gamma-ester modifications” (J Med Chem, 2010) are described below.

Data set [1] addresses T1, P2Y purinoceptor 6 (Homo sapiens, UniProt Q15077). Nature of the data set: Agonist activity at human recombinant P2Y6 receptor expressed in human 1321N1 cells assessed as [3H]inositol phosphate production by scintillation proximity assay. It counts as functional, cell-based. A digest of the protocol:
(§1)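 Stably transfected 1321N1 astrocytoma cells (human P2Y2, P2Y4 or P2Y6 receptor) seeded at 20,000 cells/well two days before assay; labelled 16 h with myo-[3H]inositol (1.0 μCi) in serum-free inositol-free DMEM. Agonist added in HEPES pH 7.3/HBSS with LiCl (50 mM, fivefold stock), 30 min at 37°C; stopped with ice-cold 50 mM formic acid. [3H]inositol phosphates read by SPA.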

The target of data set [2] is T2, P2Y purinoceptor 2 (Homo sapiens, UniProt P41231). Nature of the data set: Agonist activity at human recombinant P2Y2 receptor expressed in human 1321N1 cells assessed as [3H]inositol phosphate production by scintillation proximity assay. In kind it is functional, cell-based. A digest of the protocol: as §1
T2 sequence (P41231 whole entry): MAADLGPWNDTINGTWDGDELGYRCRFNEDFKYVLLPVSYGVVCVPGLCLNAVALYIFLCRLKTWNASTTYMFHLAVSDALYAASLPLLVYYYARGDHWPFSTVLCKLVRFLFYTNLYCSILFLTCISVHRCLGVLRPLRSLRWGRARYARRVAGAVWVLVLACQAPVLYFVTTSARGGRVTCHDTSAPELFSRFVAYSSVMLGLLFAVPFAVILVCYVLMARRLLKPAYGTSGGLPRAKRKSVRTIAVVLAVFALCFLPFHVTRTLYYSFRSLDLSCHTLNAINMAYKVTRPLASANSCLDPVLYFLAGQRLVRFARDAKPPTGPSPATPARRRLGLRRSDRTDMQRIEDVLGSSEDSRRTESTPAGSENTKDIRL
Another data set concerns the target P2Y purinoceptor 4 (Homo sapiens, UniProt P51582). Nature of the data set: Agonist activity at human recombinant P2Y4 receptor expressed in human 1321N1 cells assessed as [3H]inositol phosphate production by scintillation proximity assay. It counts as functional, cell-based. The procedure, abridged: as §1
The target in data set [3] is T2, P2Y purinoceptor 2. The data set can be described thus: Agonist activity at human recombinant P2Y2 receptor expressed in human 1321N1 cells assessed as [3H]inositol phosphate production at 10 uM by scintillation proximity assay. In kind it is functional, cell-based.
Data set [4] deals with T1, P2Y purinoceptor 6. Nature of the data set: Agonist activity at human recombinant P2Y6 receptor expressed in human 1321N1 cells assessed as [3H]inositol phosphate production up to 10 uM by scintillation proximity assay. In kind it is functional, cell-based. A digest of the protocol:
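Human 1321N1 astrocytoma cells stably expressing the human P2Y2 or P2Y6 receptor, seeded at 20,000 cells/well two days before assay. Inositol lipids labelled for 16 h with 1.0 μCi myo-[3H]inositol in serum-free, inositol-free DMEM. Agonist added in HEPES pH 7.3/HBSS with LiCl, 30 min at 37°C. Stopped with ice-cold 50 mM formic acid; [3H]inositol phosphates counted by scintillation proximity assay. Triplicates.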

A short description of data set [5]: Stability assessed as half life in aqueous acidic solution at pH 1.2 by HPLC. To be noted: buffer. It counts as physicochemical. A digest of the protocol:
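Nucleotide (10 μL of 2 mg/mL aqueous stock) mixed with 90 μL of HCl/NaCl buffer pH 1.2 and held at 37°C. Aliquots taken at intervals were diluted tenfold in water or 5 mM TBAP and run on reverse-phase HPLC with a 5 mM TBAP–acetonitrile gradient. Half-life was derived from peak area.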

A short description of data set [6]: Stability assessed as half life by HPLC in presence of human 1321N1 cell membranes. In kind it is ADME, cell-based. A digest of the protocol: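 Nucleotide (10 μL of 2 mg/mL aqueous stock) mixed with 90 μL of astrocytoma cell membrane suspension in Dulbecco's PBS pH 7.4 (final protein 14.9 μg/mL), incubated at 37°C. At intervals, aliquots were diluted tenfold in water or 5 mM TBAP and analysed by reverse-phase HPLC (TBAP–acetonitrile gradient). Half-life was taken from peak area.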

The species entered for data set [7] is Homo sapiens. Nature of the data set: Selectivity ratio of EC50 for human P2Y2 receptor to EC50 for human P2Y6 receptor.
The species entered for data set [8] is Homo sapiens. Nature of the data set: Selectivity ratio of EC50 for human P2Y4 receptor to EC50 for human P2Y6 receptor.

P2Y purinoceptor 4, sequence (P51582 whole entry): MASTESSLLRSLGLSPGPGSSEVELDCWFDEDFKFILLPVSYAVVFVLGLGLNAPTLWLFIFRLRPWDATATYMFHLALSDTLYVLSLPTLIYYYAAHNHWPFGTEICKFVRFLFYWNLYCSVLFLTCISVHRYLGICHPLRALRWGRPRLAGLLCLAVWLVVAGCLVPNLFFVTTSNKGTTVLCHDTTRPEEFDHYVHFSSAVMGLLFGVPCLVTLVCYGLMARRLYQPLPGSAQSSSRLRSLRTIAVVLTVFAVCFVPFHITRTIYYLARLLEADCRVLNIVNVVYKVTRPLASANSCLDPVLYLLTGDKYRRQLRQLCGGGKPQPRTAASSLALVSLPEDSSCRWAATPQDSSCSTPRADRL
T1 sequence (Q15077 whole entry): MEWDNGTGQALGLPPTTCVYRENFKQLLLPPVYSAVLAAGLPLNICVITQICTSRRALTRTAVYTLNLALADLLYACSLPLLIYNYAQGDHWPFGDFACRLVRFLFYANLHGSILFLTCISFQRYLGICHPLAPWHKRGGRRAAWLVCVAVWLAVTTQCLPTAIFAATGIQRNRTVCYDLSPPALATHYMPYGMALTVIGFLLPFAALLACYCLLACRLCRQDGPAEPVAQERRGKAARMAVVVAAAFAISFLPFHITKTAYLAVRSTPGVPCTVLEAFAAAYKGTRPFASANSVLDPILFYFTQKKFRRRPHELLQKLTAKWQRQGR

Turning to `O=c1[nH]c(=O)n([C@@H]2O[C@H](COP(=O)(O)OP(=O)(O)O)[C@@H](O)[C@H]2O)cc1I`, the EC50 on P2Y purinoceptor 6 [1] was 0.015 µM.

Turning to `O=c1[nH]c(=O)n([C@@H]2O[C@H](COP(=O)(O)OP(=O)(O)OP(=O)(O)O[C@H]3O[C@H](CO)[C@@H](O)[C@H](O)[C@H]3O)[C@@H](O)[C@H]2O)cc1I`, the EC50 at P2Y purinoceptor 6 [1] was 4.69 µM.

As for `CONc1ccn([C@@H]2O[C@H](COP(=O)(O)OP(=O)(O)OP(=O)(O)OC[C@H]3O[C@@H](n4ccc(NOC)nc4=O)[C@H](O)[C@@H]3O)[C@@H](O)[C@H]2O)c(=O)n1`, the EC50 is 2.12 µM on P2Y purinoceptor 2 [2], 0.063 µM at P2Y purinoceptor 6 [1] and 0.56 µM on P2Y purinoceptor 4.

Turning to `CO/N=c1/ccn([C@@H]2O[C@H](COP(=O)(O)CP(=O)(O)O)[C@@H](O)[C@H]2O)c(=O)[nH]1`, the Activity on P2Y purinoceptor 2 [3] is less than 50%.

With `O=C(Cn1c(=O)ccn([C@@H]2O[C@H](COP(=O)(O)OP(=O)(O)OP(=O)(O)O[C@H]3O[C@H](CO)[C@@H](O)[C@H](O)[C@H]3O)[C@@H](O)[C@H]2O)c1=O)c1ccccc1`, at P2Y purinoceptor 6 [4], the Activity is less than 50%. At P2Y purinoceptor 6 [1], the EC50 was more than 10 µM.

On to `CCN(CC)CC.O=c1ccn([C@@H]2O[C@H](COP(=O)(O)OP(=O)(O)OP(=O)(O)Oc3ccccc3)[C@@H](O)[C@H]2O)c(=O)[nH]1`, for which the EC50 is more than 10 µM on P2Y purinoceptor 2 [2] and 2.13 µM on P2Y purinoceptor 6 [1]. Further, the Activity at P2Y purinoceptor 6 [4] and at P2Y purinoceptor 2 [3] was less than 50% throughout. In addition, the figures for the t1/2 in data set [5] and in data set [6] were 164 h and 43 h, respectively.

On to `CCN(CC)CC.O=c1ccn([C@@H]2O[C@H](COP(=O)(O)CP(=O)(O)OP(=O)(O)OC[C@H]3O[C@@H](n4ccc(=O)[nH]c4=O)[C@H](O)[C@@H]3O)[C@@H](O)[C@H]2O)c(=O)[nH]1`, for which the EC50 is more than 10 µM at P2Y purinoceptor 2 [2] and 1.3 µM on P2Y purinoceptor 6 [1]. For the same compound, the t1/2 in [5] is 34 h; in [6], 62 h.

As for `CCN(CC)CC.O=c1ccn([C@@H]2O[C@H](COP(=O)(O)CP(=O)(O)OP(=O)(O)O[C@H]3O[C@H](CO)[C@@H](O)[C@H](O)[C@H]3O)[C@@H](O)[C@H]2O)c(=O)[nH]1`, the Activity at P2Y purinoceptor 6 [4] was less than 50%. In addition, the t1/2 in data set [5] amounted to 2.8 h; in data set [6], 19 h. Besides, on P2Y purinoceptor 6 [1], the EC50 is more than 10 µM.

Regarding `CO/N=c1/ccn([C@@H]2O[C@H](COP(=O)(O)OP(=O)(O)OP(=O)(O)O[C@H]3O[C@H](CO)[C@@H](O)[C@H](O)[C@H]3O)[C@@H](O)[C@H]2O)c(=O)[nH]1`, the EC50 is more than 10 µM on P2Y purinoceptor 2 [2] and 0.18 µM on P2Y purinoceptor 6 [1]. Further, the Activity at P2Y purinoceptor 2 [3] is less than 50%.

As to `CCN(CC)CC.O=c1ccn([C@@H]2O[C@H](COP(=O)(O)OP(=O)(O)OP(=O)(O)O[C@H]3O[C@H](CO)[C@@H](O)[C@H](O)[C@H]3O)[C@@H](O)[C@H]2O)c(=O)[nH]1`, the Activity on P2Y purinoceptor 6 [4] was less than 50%. Also, the t1/2 is 5.1 h in data set [5] and 29 h in [6]. For the same compound, the EC50 at P2Y purinoceptor 6 [1] was more than 10 µM.

In the case of `CCN(CC)CC.CO/N=c1/ccn([C@@H]2O[C@H](COP(=O)(O)OP(=O)(O)O)[C@@H](O)[C@H]2O)c(=O)[nH]1`, the figures for the concentration giving a half-maximal response (EC50) on P2Y purinoceptor 2 [2] and at P2Y purinoceptor 4 were 3.6 µM and 6.45 µM, respectively. In addition, the results for the t1/2 in data set [5] and in data set [6] were 116 h and 55 h, respectively.

Consider `CCN(CC)CC.O=c1[nH]/c(=N\OCc2ccccc2)ccn1[C@@H]1O[C@H](COP(=O)(O)OP(=O)(O)O)[C@@H](O)[C@H]1O`, for which the Ratio EC50 in the data set listed under Homo sapiens [7] stood at 82; in the data set filed under Homo sapiens [8], 44. For the same compound, the values for the EC50 at P2Y purinoceptor 2 [2] and at P2Y purinoceptor 4 were 2.13 µM and 1.15 µM, respectively. Besides, the t1/2 in [5] stood at 126 h; in data set [6], 26 h.

In the case of `CO/N=c1/ccn([C@@H]2O[C@H](COP(=O)(O)OP(=O)(O)OP(=O)(O)Oc3ccccc3)[C@@H](O)[C@H]2O)c(=O)[nH]1`, the EC50 was more than 10 µM at P2Y purinoceptor 2 [2] and 3.49 µM at P2Y purinoceptor 6 [1]. At P2Y purinoceptor 2 [3], the Activity is less than 50%.

For `O=c1ccn([C@@H]2O[C@H](COP(=O)(O)CP(=O)(O)O)[C@@H](O)[C@H]2O)c(=O)[nH]1`, the EC50 at P2Y purinoceptor 6 [1] came out at 0.7 µM.

Regarding `CCO/N=c1/ccn([C@@H]2O[C@H](COP(=O)(O)OP(=O)(O)O)[C@@H](O)[C@H]2O)c(=O)[nH]1`, the EC50 on P2Y purinoceptor 2 [2] amounted to 0.28 µM; on P2Y purinoceptor 4, 0.18 µM.

Regarding `O=c1[nH]c(=O)n([C@@H]2O[C@H](COP(=O)(O)CP(=O)(O)O)[C@@H](O)[C@H]2O)cc1I`, at P2Y purinoceptor 6 [1], the EC50 was determined as 0.13 µM.

Take `CCN(CC)CC.CO/N=c1/ccn([C@@H]2O[C@H](COP(=O)(O)OP(=O)(O)OP(=O)(O)OC[C@H]3O[C@@H](n4ccc(=O)[nH]c4=O)[C@H](O)[C@@H]3O)[C@@H](O)[C@H]2O)c(=O)[nH]1`: the Ratio EC50 was determined as 14 in the data set filed under Homo sapiens [7] and 66 in the data set listed under Homo sapiens [8]. The EC50 on P2Y purinoceptor 2 [2] worked out at 0.17 µM; at P2Y purinoceptor 6 [1] it was 0.012 µM; on P2Y purinoceptor 4, 0.79 µM. The t1/2 in [5] is 120 h; in [6], 23 h.

With `O=c1ccn([C@@H]2O[C@H](COP(=O)(O)OP(=O)(O)OP(=O)(O)O)[C@@H](O)[C@H]2O)c(=O)[nH]1` [URIDINE TRIPHOSPHATE], the t1/2 in data set [5] amounted to 23 h; in [6] it was 31 h.

`CCN(CC)CC.O=c1ccn([C@@H]2O[C@H](COP(=O)(O)OP(=O)(O)OP(=O)(O)OC3CCCCC3)[C@@H](O)[C@H]2O)c(=O)[nH]1`: the EC50 was determined as 2.28 µM at P2Y purinoceptor 2 [2] and 6.99 µM at P2Y purinoceptor 6 [1]. Besides, the results for the t1/2 in data set [5] and in [6] were 193 h and 62 h, respectively.

For `CC(C)(C)O/N=c1/ccn([C@@H]2O[C@H](COP(=O)(O)OP(=O)(O)O)[C@@H](O)[C@H]2O)c(=O)[nH]1`, the values for the concentration giving a half-maximal response (EC50) at P2Y purinoceptor 2 [2] and at P2Y purinoceptor 4 were 3.51 µM and 6.23 µM, respectively.

With `O=c1ccn([C@@]23C[C@H]2[C@H](COP(=O)(O)OP(=O)(O)OP(=O)(O)O)[C@@H](O)[C@H]3O)c(=O)[nH]1`, the EC50 on P2Y purinoceptor 2 [2] came to 0.08 µM; at P2Y purinoceptor 6 [1] it was 1.37 µM; on P2Y purinoceptor 4, 0.3 µM.

For the compound `CO/N=c1\ccn([C@@H]2O[C@H](COP(=O)(O)OP(=O)(O)OP(=O)(O)O)[C@@H](O)[C@H]2O)c(=O)[nH]1`, the EC50 at P2Y purinoceptor 2 [2] worked out at 0.05 µM; at P2Y purinoceptor 6 [1] it was 0.08 µM; at P2Y purinoceptor 4, 0.05 µM.
